Laboratory results reported in ChEMBL document CHEMBL1122885, “Imidazo[1,5-a]pyridines: a new class of thromboxane A2 synthetase inhibitors” (J Med Chem, 1985).

Key:
[1] = biological target: T1, Thromboxane-A synthase (Homo sapiens, UniProt P24557); test: In vitro inhibition of thromboxane A2 synthetase from human platelets.
T1 sequence (P24557 whole entry): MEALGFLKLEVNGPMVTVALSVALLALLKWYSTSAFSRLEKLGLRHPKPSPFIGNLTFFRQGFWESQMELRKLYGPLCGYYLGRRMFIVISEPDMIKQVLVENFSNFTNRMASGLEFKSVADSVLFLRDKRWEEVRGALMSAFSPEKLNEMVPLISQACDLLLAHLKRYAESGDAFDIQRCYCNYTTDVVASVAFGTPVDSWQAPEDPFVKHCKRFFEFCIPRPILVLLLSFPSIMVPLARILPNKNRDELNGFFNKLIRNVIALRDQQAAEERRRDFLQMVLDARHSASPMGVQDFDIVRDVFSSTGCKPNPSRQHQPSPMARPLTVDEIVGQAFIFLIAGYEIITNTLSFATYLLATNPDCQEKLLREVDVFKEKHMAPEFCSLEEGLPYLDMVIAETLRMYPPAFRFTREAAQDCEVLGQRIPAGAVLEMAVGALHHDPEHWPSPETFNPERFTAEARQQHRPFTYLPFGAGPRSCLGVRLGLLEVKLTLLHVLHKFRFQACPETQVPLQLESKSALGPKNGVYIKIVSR
Procedure, shortened: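 Human platelet microsomal Tx synthetase, mixed with solubilized partially purified sheep seminal vesicle PGH2 synthetase to make endoperoxide in situ from [1-14C]arachidonic acid (2 nmol). Buffer 0.1 M Tris-HCl pH 7.5 with tryptophan 5 mM and hemoglobin 0.2 μM; 30 min, 37 °C. PGE2 reduced; TLC, scintillation counting. IC50 read graphically as 50% fall in TxB2/PGF2(α+β) count ratio; mean of ≥2 experiments.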

[2] = Partition coefficient (logP); format: physicochemical; conditions: octanol/water
[3] = biological target: Prostacyclin synthase (Bos taurus); test: In vitro inhibitory activity against prostacyclin synthetase
[4] = biological target: T1, Thromboxane-A synthase; test: In vitro inhibitory activity against thromboxane A2 synthetase with lysed human platelets as the enzyme source.
Procedure, shortened: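 Crude microsomal Tx synthetase from human platelets plus partially purified sheep seminal vesicle PGH2 synthetase forming endoperoxide in situ from [1-14C]arachidonic acid (4 μM); 0.1 M Tris-HCl pH 7.5, 5 mM tryptophan, 0.2 μM hemoglobin; 30 min, 37 °C. PGE2 reduced to PGF2(α+β); products separated by TLC and counted by scintillation. IC50 read graphically at 50% of control TxB2/PGF2(α+β) count ratio; mean of ≥2 experiments.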

[5] = biological target: Cyclooxygenase (Ovis aries); test: In vitro inhibitory activity against Prostaglandin G/H synthase

| Structure (SMILES) | IC50 [1] [µM] | further results |
| --- | --- | --- |
| O=C(O)/C=C/CCCc1cccc2cncn12 | 0.0048 |  |
| O=C(O)/C=C/CCCCCc1cccc2cncn12 | 0.04 |  |
| O=C(O)CCCCc1ccc2cncn2c1 | 3.3 |  |
| Cc1ncc2cccc(CCCCCC(=O)O)n12 | 25 |  |
| C/C(=C\CCCCCc1cccc2cncn12)C(=O)O | 0.019 |  |
| CCCCCCCc1cccc2cncn12 | 3.3 |  |
| O=C(O)CCCCc1ccn2cncc2c1 | 4.7 |  |
| O=C(O)/C=C/C=C/c1cccc2cncn12 | 0.028 |  |
| O=C(O)CCCCc1cccn2cncc12 | 0.39 |  |
| OCCCCCCc1cccc2cncn12 | 0.28 |  |
| CN(C)C(=O)CCCCCc1cccc2cncn12 | 0.55 |  |
| c1cc(CCCCc2nnn[nH]2)n2cncc2c1 | 0.011 |  |
| c1cc(CCCCCc2nnn[nH]2)n2cncc2c1 | 0.019 |  |
| N#CCCCCCc1cccc2cncn12 | 0.63 |  |
| O=C(O)CCCCCc1cccc2cncn12 [PIRMAGREL] |  | IC50 [3]: 100 µM; logP [2]: 1.1; IC50 [4]: 0.0032 µM; IC50 [5]: 10 µM |

The next lines start with results.

| IC50 [1] [µM] | Structure (SMILES) | further results |
| --- | --- | --- |
| 0.077 | NC(=O)CCCCCc1cccc2cncn12 |  |
| 0.27 | CNC(=O)CCCCCc1cccc2cncn12 |  |
| 0.041 | O=C(O)CCCCc1cccc2cncn12 | logP [2]: 0.7 |
| 0.02 | O=C(CCCCCc1cccc2cncn12)NO |  |
| 0.0052 | O=C(O)CCCCCCc1cccc2cncn12 | logP [2]: 1.54 |
| 0.33 | CCOC(=O)CCCCCc1cccc2cncn12 |  |
| 0.021 | O=C(O)CCCCCCCc1cccc2cncn12 | logP [2]: 2.01 |
